Assay results from ChEMBL document CHEMBL3352517, “Anti-inflammatory ursane- and oleanane-type triterpenoids from Vitex negundo var. cannabifolia” (J Nat Prod, 2014).
pIC50: −log10 of the molar value.

Experiments:
[1] = system: RAW264.7; test: Anti-inflammatory activity in mouse RAW264.7 cells assessed as inhibition of lipopolysaccharide-induced nitric oxide production at 80 uM incubated for 24 hrs by Griess reagent based assay; format: functional; details: RAW264.7, 24 h
[2] = system: RAW264.7; test: (§1) Cytotoxicity against mouse RAW264.7 cells assessed as cell viability at 40 uM by MTT assay; format: cell-based; details: raw264.7, 40 µM
[3] = system: RAW264.7; test: Anti-inflammatory activity in mouse RAW264.7 cells assessed as inhibition of lipopolysaccharide-induced nitric oxide production incubated for 24 hrs by Griess reagent based assay; format: functional, cell-based; details: RAW264.7, 24 h
Method in brief: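 LPS-stimulated RAW 264.7 macrophages; NO production read by Griess assay; inhibition expressed as IC50 (μM).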

[4] = as §1; format: cell-based; details: RAW264.7 cells, read-out: Activity

Row | Structure (SMILES) | inhibition at 80 µM [1] | Activity [2] | pIC50 [3] | viability at 40 µM [4]
1 | CC1(C)[C@@H]2C[C@@]3(CC[C@]4(C)[C@@H]5[C@@H]3[C@@H]1O[C@]5(O)C[C@@H]1[C@@]3(C)C[C@@H](O)[C@@H](O)C(C)(C)[C@@H]3CC[C@]14C)C(=O)O2 | < 50% | Non-toxic | – | –
2 | C[C@@H]1[C@@H]2C[C@@]3(CC[C@]4(C)[C@@H]5[C@@H]3[C@]1(C)O[C@]5(O)C[C@@H]1[C@@]3(C)C[C@@H](O)[C@@H](O)C(C)(C)[C@@H]3CC[C@]14C)C(=O)O2 | < 50% | Non-toxic | – | –
3 | CC1(C)CC[C@]2(C(=O)O)CC[C@]3(C)C(=CC[C@@H]4[C@@]5(C)C[C@@H](O)[C@@H](O)C(C)(C)[C@@H]5CC[C@]43C)[C@@H]2C1 | – | Non-toxic | 4.56 | –
4 | C[C@H]1[C@H](C)CC[C@@]23CC[C@]4(C)[C@](OC2=O)([C@H](O)C[C@@H]2[C@@]5(C)C[C@@H](O)[C@@H](O)C(C)(C)[C@@H]5CC[C@]24C)[C@H]13 | – | Non-toxic | 4.47 | –
5 | CC1(C)CC[C@]2(C(=O)O)CC[C@]3(C)C(=CC[C@@H]4[C@@]5(C)C[C@@H](O)[C@@H](O)[C@](C)(CO)[C@@H]5CC[C@]43C)[C@@H]2C1 | – | Non-toxic | 4.39 | –
6 | CC1(C)[C@H](O)[C@H](O)C[C@]2(C)[C@H]3CC=C4[C@@H]5C[C@](C)(CO)CC[C@]5(C(=O)O)CC[C@@]4(C)[C@]3(C)CC[C@@H]12 | < 50% | Non-toxic | – | –
7 | C=C1CC[C@]2(C(=O)O)CC[C@]3(C)C(=CC[C@@H]4[C@@]5(C)C[C@@H](O)[C@@H](O)C(C)(C)[C@@H]5CC[C@]43C)[C@@H]2[C@H]1C | – | Non-toxic | 4.58 | –
8 | C[C@@H]1CC[C@]2(C(=O)O)CC[C@]3(C)C(=CC[C@@H]4[C@@]5(C)C[C@@H](O)[C@@H](O)C(C)(C)[C@@H]5CC[C@]43C)[C@@H]2[C@]1(C)O [EUSCAPHIC ACID] | < 50% | Non-toxic | – | –
9 | C[C@H]1[C@H](C)CC[C@]2(C(=O)O)CC[C@]3(C)C(=CC[C@@H]4[C@@]5(C)C[C@@H](O)[C@H](O)C(C)(C)[C@@H]5CC[C@]43C)[C@H]12 [COROSOLIC ACID] | – | – | – | < 70%
10 | C[C@H]1[C@H](C)CC[C@]2(C(=O)O)CC[C@]3(C)C(=CC[C@@H]4[C@@]5(C)C[C@@H](O)[C@@H](O)C(C)(C)[C@@H]5CC[C@]43C)[C@H]12 [PYGENIC ACID A] | – | – | – | < 70%
11 | CC1(C)CC[C@@]23CC[C@@]4(C)[C@]5(C)CC[C@H]6C(C)(C)[C@H](O)[C@H](O)C[C@]6(C)[C@H]5CC(=O)[C@]4(OC2=O)[C@@H]3C1 | – | – | – | < 70%
12 | C[C@@H]1CC[C@]2(C(=O)O)CC[C@]3(C)C(=CC[C@@H]4[C@@]5(C)C[C@@H](O)[C@H](O)C(C)(C)[C@@H]5CC[C@]43C)[C@@H]2[C@]1(C)O [TOMENTIC ACID] | – | Non-toxic | 4.60 | –
13 | C[C@H]1[C@H](C)CC[C@]2(C(=O)O)CC[C@]3(C)C(=CC[C@@H]4[C@@]5(C)CC[C@H](O)C(C)(C)[C@@H]5CC[C@]43C)[C@H]12 [URSOLIC ACID] | – | – | – | < 70%
14 | C[C@H]1[C@H](C)CC[C@@]23CC[C@@]4(C)[C@]5(C)CC[C@H]6C(C)(C)[C@H](O)[C@H](O)C[C@]6(C)[C@H]5CC(=O)[C@]4(OC2=O)[C@H]13 | < 50% | Non-toxic | – | –
15 | O=c1c(O)c(-c2ccc(O)c(O)c2)oc2cc(O)cc(O)c12 [QUERCETIN] | – | – | 4.78 | –
